Measured values taken from PubChem BioAssay AID493176 (Broad Institute, 2011).
Results filed as inconclusive are left out. The source made the active and inactive calls.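 How the source made its calls: active means every replicate test active, with falling luminescence and half-maximal potency within ten times the top tested dose; inconclusive means tests disagree, or partial flat loss or unreliable fit; inactive means all tests inactive, flat or rising signal or weak potency.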

tested on: not listed separately; experiment: viability loss in HMLE_shECad cells – cell-based, CellTiter-Glo luminescence, dry powder, set 3, dose response (AID 493176); conditions: HMLE_shECad viability, CellTiter-Glo luminescence, 72 h; at 19.5 µM (top of the series)
Outline: (§1)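 Material: E-cadherin-knockdown HMLE cells (HMLE_shECad), CSC-like | Amount: 2000 cells/well | Buffer or medium: Serum-free CSC medium | Doses: Pin-transferred compounds | Times: ≥4 h adherence, ~70-74 h compound exposure, 37 °C, 5% CO2 | Detection: CellTiter-Glo luminescence, reagent diluted 1:3 in PBS | Measure: Cell viability derived from luminescence signal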

With `O=C(c1ccccc1)c1coc2ccc(O)c(Br)c12` the activity change, negative = inhibition was 1.46% (inactive).

tested on: HMLE_shECad viability, CellTiter-Glo luminescence, 72 h; experiment: as above; conditions: not given
Outline: as §1

In order of falling AC50:
1. CN(c1ccccc1)S(=O)(=O)c1ccc(-c2ccccc2)cc1  12.7 µM
2. Cc1csc(NC(=O)c2ccc(COc3ccccc3)o2)n1  12.3 µM
3. Nc1cc(Cl)ccc1Oc1ccc2ccccc2c1  10.5 µM
4. O=C(Nc1ccccc1N1CCCC1)c1cccc(-c2cc3ccccc3oc2=O)c1  10 µM
5. C/C(=N\NC(=O)c1cc(-c2cccc([N+](=O)[O-])c2)n[nH]1)c1ccccc1O  8.72 µM
6. CC(C)c1ccc(/C=C/C(=O)NC2=NCCS2)cc1  7.96 µM
7. Cc1onc(-c2ccccc2)c1C(=O)Nc1sc2c(c1C#N)CCC(C)C2 (stereo unspecified)  7.81 µM
8. Cc1cc(C)nc(NC(=O)/C=C/c2cccs2)c1  5.95 µM
9. O=C(COc1ccc(Cl)cc1Cl)N/N=C/c1ccc[nH]1  5.91 µM
10. Cc1ccc2nc(NC(=O)c3cccc(-c4cc5ccccc5oc4=O)c3)sc2c1  5.37 µM
11. CCN1C(=O)/C(=C\N2CCN(c3cccc(Cl)c3)CC2)SC1=S  4.92 µM
12. CC(C)(C)c1ccc2c(c1)OC(C(=O)NN=Cc1ccc[nH]1)CO2 (mixture of isomers)  2.21 µM
13. CCCCCCc1cc2cc(S(=O)(=O)c3ccc(Cl)cc3)c(=O)oc2cc1O  2.2 µM
14. CC(=O)c1cccc(NS(=O)(=O)c2cc(-c3cnc(C4CC4)o3)ccc2C)c1  1.02 µM
15. CC(C)CC(=O)NC(NC(=S)Nc1sc2c(c1C#N)CCCC2)C(Cl)(Cl)Cl (stereo unspecified)  0.619 µM
